Laboratory results from ChEMBL document CHEMBL3102840, “Synthesis and anti-proliferative activity of aromatic substituted 5-((1-benzyl-1H-indol-3-yl)methylene)-1,3-dimethylpyrimidine-2,4,6(1H,3H,5H)-trione analogs against human tumor cell lines” (2014).

Experiments:
Format in all cases: functional
[1] = Cytotoxicity against human UACC257 cells after 48 hrs by SRB assay; details: UACC-257, 48 h; for CC50: read-out: LC50 (the source's name)
In short: (§1)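 Five-dose run from the sixty-line panel, at 10−4, 10−5, 10−6, 10−7 and 10−8 M. SRB-stain OD is read just before compound addition, after 48 hrs of exposure, and in vehicle controls, giving percentage growth; negative growth indicates cytotoxicity. GI50 is the concentration giving 50% reduction in net protein increase versus control cells. LC50 is the concentration lethal to 50% of cells.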

UACC-62 = test: Cytotoxicity against human UACC62 cells after 48 hrs by SRB assay; details: UACC-62, 48 h; in short: as §1
MDA-MB-231 = test: Cytotoxicity against human MDA-MB-231 cells after 48 hrs by SRB assay; details: MDA-MB-231, 48 h; for CC50: read-out: LC50 (the source's name); in short: as §1
SN12C = test: Cytotoxicity against human SN12C cells after 48 hrs by SRB assay; details: for CC50: read-out: LC50 (the source's name); in short: as §1
[2] = Cytotoxicity against human NCI-ADR-RES cells after 48 hrs by SRB assay; details: for CC50: read-out: LC50 (the source's name); in short: as §1
SW-620 = test: Cytotoxicity against human SW620 cells after 48 hrs by SRB assay; details: SW-620, 48 h; for CC50: read-out: LC50 (the source's name); in short: as §1
TK-10 [3] = test: Cytotoxicity against human TK10 cells assessed as growth inhibition at 10 uM after 48 hrs by SRB assay; details: TK-10, 48 h, read-out: GI
In short: (§2)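 Single-dose screen at 10µM across the sixty-cell-line panel. Percentage growth is derived from SRB-stain OD taken just before compound exposure, after 48 hrs exposure, and in vehicle-treated controls. Negative values indicate cytotoxicity.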

T47D = test: Cytotoxicity against human T47D cells after 48 hrs by SRB assay; in short: as §1
SR = test: Cytotoxicity against human SR cells after 48 hrs by SRB assay; in short: as §1
786-0 = test: Cytotoxicity against human 786-0 cells after 48 hrs by SRB assay; details: 786-0, 48 h; in short: as §1
IGROV-1 = test: Cytotoxicity against human IGROV1 cells after 48 hrs by SRB assay; details: IGROV-1, 48 h; for CC50: read-out: LC50 (the source's name); in short: as §1
NCI-H23 = test: Cytotoxicity against human NCI-H23 cells after 48 hrs by SRB assay; details: NCI-H23, 48 h; in short: as §1
SK-OV-3 = test: Cytotoxicity against human SKOV3 cells after 48 hrs by SRB assay; details: SK-OV-3, 48 h; in short: as §1
OVCAR-8 = test: Cytotoxicity against human OVCAR8 cells after 48 hrs by SRB assay; details: OVCAR-8, 48 h; for CC50: read-out: LC50 (the source's name); in short: as §1
K562 = test: Cytotoxicity against human K562 cells after 48 hrs by SRB assay; details: K562, 48 h; for CC50: read-out: LC50 (the source's name); in short: as §1
COLO 205 = test: Cytotoxicity against human COLO205 cells after 48 hrs by SRB assay; details: COLO 205, 48 h; for CC50: read-out: LC50 (the source's name); in short: as §1
SF-295 = test: Cytotoxicity against human SF295 cells after 48 hrs by SRB assay; details: SF-295, 48 h; in short: as §1
MDA-MB-468 [4] = test: Cytotoxicity against human MDA-MB-468 cells after 48 hrs by SRB assay; details: MDA-MB-468, 48 h; in short: as §1
SK-MEL-5 = test: Cytotoxicity against human SK-MEL-5 cells after 48 hrs by SRB assay; details: SK-MEL-5, 48 h; in short: as §1
HOP-62 = test: Cytotoxicity against human HOP62 cells after 48 hrs by SRB assay; details: HOP-62, 48 h; for CC50: read-out: LC50 (the source's name); in short: as §1
MDA-MB-468 [5] = test: Cytotoxicity against human MDA-MB-468 cells assessed as growth inhibition at 10 uM after 48 hrs by SRB assay; details: MDA-MB-468, 48 h, read-out: GI; in short: as §2
[6] = Cytotoxicity against human OVCAR5 cells after 48 hrs by SRB assay; details: OVCAR-5, 48 h; for CC50: read-out: LC50 (the source's name); in short: as §1
[7] = Cytotoxicity against human OVCAR5 cells assessed as growth inhibition at 10 uM after 48 hrs by SRB assay; details: OVCAR-5, 48 h, read-out: GI; in short: as §2
RXF 393 = test: Cytotoxicity against human RXF393 cells after 48 hrs by SRB assay; details: RXF 393, 48 h; in short: as §1
NCI-H460 = test: Cytotoxicity against human NCI-H460 cells after 48 hrs by SRB assay; details: NCI-H460, 48 h; for CC50: read-out: LC50 (the source's name); in short: as §1
LOX IMVI = test: Cytotoxicity against human LOXIMVI cells after 48 hrs by SRB assay; details: for CC50: read-out: LC50 (the source's name); in short: as §1
A498 [8] = test: Cytotoxicity against human A498 cells assessed as growth inhibition at 10 uM after 48 hrs by SRB assay; details: A498, 48 h, read-out: GI; in short: as §2
NCI-H226 [9] = test: Cytotoxicity against human NCI-H226 cells assessed as growth inhibition at 10 uM after 48 hrs by SRB assay; details: NCI-H226, 48 h, read-out: GI; in short: as §2
HCT-116 = test: Cytotoxicity against human HCT116 cells after 48 hrs by SRB assay; details: HCT-116, 48 h; in short: as §1
SK-MEL-2 = test: Cytotoxicity against human SK-MEL-2 cells after 48 hrs by SRB assay; details: SK-MEL-2, 48 h; in short: as §1
MCF7 = test: Cytotoxicity against human MCF7 cells after 48 hrs by SRB assay; details: MCF7, 48 h; in short: as §1
MDA-MB-435 = test: Cytotoxicity against human MDA-MB-435 cells after 48 hrs by SRB assay; details: MDA-MB-435, 48 h; in short: as §1
TK-10 [10] = test: Cytotoxicity against human TK10 cells after 48 hrs by SRB assay; details: TK-10, 48 h; for CC50: read-out: LC50 (the source's name); in short: as §1
A498 [11] = test: Cytotoxicity against human A498 cells after 48 hrs by SRB assay; details: A498, 48 h; in short: as §1
NCI-H226 [12] = test: Cytotoxicity against human NCI-H226 cells after 48 hrs by SRB assay; details: NCI-H226, 48 h; for CC50: read-out: LC50 (the source's name); in short: as §1
SNB-19 = test: Cytotoxicity against human SNB19 cells after 48 hrs by SRB assay; details: SNB-19, 48 h; in short: as §1
BT-549 = test: Cytotoxicity against human BT549 cells after 48 hrs by SRB assay; details: BT-549, 48 h; for CC50: read-out: LC50 (the source's name); in short: as §1

## CN1C(=O)C(=Cc2cn(Cc3ccc(F)cc3)c3ccccc23)C(=O)N(C)C1=O
[1]
  GI50: 2.52 µM
  CC50: > 100 µM
UACC-62
  GI50: 2.89 µM
  LC50: > 100 µM
MDA-MB-231
  GI50: 23.6 µM
  CC50: > 100 µM
SN12C
  GI50: > 100 µM
  CC50: > 100 µM
[2]
  GI50: > 100 µM
  CC50: > 100 µM
SW-620
  GI50: > 100 µM
  CC50: > 100 µM
TK-10 [3]
  inhibition of growth at 10 µM: -15%
T47D
  GI50: 5.38 µM
  LC50: > 100 µM
SR
  GI50: > 100 µM
  LC50 (lethal concentration, 50%): > 100 µM
786-0
  GI50: 22.7 µM
  LC50: > 100 µM
IGROV-1
  GI50: 4.33 µM
  CC50: > 100 µM
NCI-H23
  GI50: 51.5 µM
  LC50: > 100 µM
SK-OV-3
  GI50: 15.3 µM
  LC50: > 100 µM
OVCAR-8
  GI50: > 100 µM
  CC50: > 100 µM
K562
  CC50: > 100 µM
COLO 205
  GI50: 1.44 µM
  CC50: > 100 µM
SF-295
  GI50: 1.97 µM
  LC50: > 100 µM
MDA-MB-468 [4]
  GI50: 0.03 µM
  LC50: 0.5 µM
SK-MEL-5
  GI50: > 100 µM
  LC50: > 100 µM
HOP-62
  GI50: 7.7 µM
  CC50: > 100 µM
MDA-MB-468 [5]
  inhibition of growth at 10 µM: -71%
[6]
  GI50: 0.11 µM
  CC50: > 100 µM
[7]
  inhibition of growth at 10 µM: -33%
RXF 393
  GI50: 14.9 µM
  LC50 (lethal concentration, 50%): > 100 µM
NCI-H460
  GI50: 0.37 µM
  CC50: > 100 µM
LOX IMVI
  GI50: > 100 µM
  CC50: > 100 µM
A498 [8]
  inhibition of growth at 10 µM: -85%
NCI-H226 [9]
  inhibition of growth at 10 µM: -78%
HCT-116
  GI50: 6.26 µM
  LC50: > 100 µM
SK-MEL-2
  GI50: 6.35 µM
MCF7
  GI50: > 100 µM
  LC50: > 100 µM
MDA-MB-435
  GI50: > 100 µM
  LC50: > 100 µM
TK-10 [10]
  GI50: 0.59 µM
  CC50: > 100 µM
A498 [11]
  GI50: 0.07 µM
  LC50: 0.67 µM
NCI-H226 [12]
  GI50: 2.56 µM
  CC50: > 100 µM
SNB-19
  GI50: 26.7 µM
  LC50: > 100 µM
BT-549
  GI50: 24.1 µM
  CC50: > 100 µM

## Cc1ccc(Cn2cc(C=C3C(=O)N(C)C(=O)N(C)C3=O)c3ccccc32)cc1
[1]
  GI50: 2.02 µM
  CC50: > 100 µM
UACC-62
  GI50: 2.42 µM
  LC50: > 100 µM
MDA-MB-231
  GI50: 13.6 µM
  CC50: > 100 µM
SN12C
  GI50: > 100 µM
  CC50: > 100 µM
[2]
  GI50: 6.23 µM
  CC50: > 100 µM
SW-620
  CC50: > 100 µM
TK-10 [3]
  inhibition of growth at 10 µM: -4%
T47D
  GI50: 5 µM
  LC50: > 100 µM
SR
  GI50: 1.89 µM
  LC50 (lethal concentration, 50%): > 100 µM
786-0
  GI50: 22.1 µM
  LC50: > 100 µM
IGROV-1
  GI50: 2.95 µM
  CC50: > 100 µM
NCI-H23
  GI50: 8.19 µM
  LC50: > 100 µM
SK-OV-3
  GI50: 23.7 µM
  LC50: > 100 µM
OVCAR-8
  GI50: > 100 µM
  CC50: > 100 µM
K562
  GI50: 2.23 µM
  CC50: > 100 µM
COLO 205
  GI50: 1.89 µM
  CC50: > 100 µM
SF-295
  GI50: 2.02 µM
  LC50: > 100 µM
MDA-MB-468 [4]
  GI50: 0.03 µM
  LC50: 0.62 µM
SK-MEL-5
  GI50: 9.17 µM
  LC50: > 100 µM
HOP-62
  GI50: 7.44 µM
  CC50: > 100 µM
MDA-MB-468 [5]
  inhibition of growth at 10 µM: -62%
[6]
  GI50: 0.07 µM
  CC50: > 100 µM
[7]
  inhibition of growth at 10 µM: -23%
RXF 393
  GI50: 15.2 µM
  LC50 (lethal concentration, 50%): > 100 µM
NCI-H460
  GI50: 0.91 µM
  CC50: > 100 µM
LOX IMVI
  GI50: 27.8 µM
  CC50: > 100 µM
A498 [8]
  inhibition of growth at 10 µM: -91%
NCI-H226 [9]
  inhibition of growth at 10 µM: -63%
HCT-116
  GI50: 5.45 µM
  LC50: > 100 µM
SK-MEL-2
  GI50: 3.36 µM
MCF7
  GI50: 6.76 µM
  LC50: > 100 µM
MDA-MB-435
  LC50: > 100 µM
TK-10 [10]
  GI50: 0.28 µM
  CC50: > 100 µM
A498 [11]
  GI50: 0.12 µM
  LC50: 0.69 µM
NCI-H226 [12]
  GI50: 1.95 µM
  CC50: > 100 µM
SNB-19
  GI50: 26.8 µM
  LC50: > 100 µM
BT-549
  GI50: 13.5 µM
  CC50: > 100 µM
